Data set [1] concerns recurrent or refractory NSCLC. The conditions noted are these: everolimus monotherapy; cited from earlier work.
A short description of data set [2]: Everolimus pharmacokinetics in blood, cycle 1. Type of data set: in vivo, human. Particulars: for AUC(0-t) / Cmax: human, whole blood, oral. The procedure, abridged:
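NSCLC patients; oral mTOR inhibitor daily on days 1–19 of 3-week cycles, with a 60-min i.v. co-drug infusion on day 1 and dexamethasone premedication. Cycle 1, days 1, 8 and 15: 2 mL venous blood into K-EDTA at 30 min pre-dose and 1, 2, 5, 8 and 24 h post-dose, frozen at −20 °C within 60 min.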

For data set [3] the following is noted: single agent; cited from earlier work.
Data set [4] in a line: Docetaxel pharmacokinetics in plasma, day 1 of cycle 1. It is filed as in vivo. The conditions noted are these: human, intravenous. The method in brief: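 Patients with advanced NSCLC got a 60-min i.v. docetaxel infusion on day 1, alongside oral everolimus (5 or 7.5 mg daily) and dexamethasone premedication (8 mg twice daily for 3 days, starting the day before). Peripheral venous blood was drawn into sodium heparin on cycle 1 day 1, centrifuged (4 °C, 3000 × g, 10 min), and plasma stored at −80 °C. Validated LC-MS/MS quantitation was used, with noncompartmental t1/2.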

The conditions of data set [5]: single-agent docetaxel, second line NSCLC; cited from earlier work.

Molecules are shown by their SMILES. Like-named read-outs stand apart in the source and are kept apart here.

Regarding `CO[C@H]1C[C@@H]2CC[C@@H](C)[C@@](O)(O2)C(=O)C(=O)N2CCCC[C@H]2C(=O)O[C@H]([C@H](C)C[C@@H]2CC[C@@H](OCCO)[C@H](OC)C2)CC(=O)[C@H](C)/C=C(\C)[C@@H](O)[C@@H](OC)C(=O)[C@H](C)C[C@H](C)/C=C/C=C/C=C/1C` [Everolimus, everolimus], the “recommended phase II dose (RP2D)” value (everolimus days 1-19 every 3 weeks, in combination with docetaxel) is listed as 5 mg PO daily. The response rate in data set [1] was 5%. Besides, in data set [2] (5 and 7.5 mg/day), the “Everolimus exposure (mean AUC and Cmax) versus dose” value is “increased proportionally with dose”. For the same molecule, the area under the curve AUC(0-t) (as a rule, exposure summed from dosing to a finite time, without extrapolation to infinity) in data set [2] (60 mg/m2, AUC0-24, Day 1, everolimus 5 mg/day, docetaxel 60 mg/m^2, n=3, mean (SD)) is 244 ng·h/mL; in data set [2] (60 mg/m2, AUC0-24, Day 8, everolimus 5 mg/day, docetaxel 60 mg/m^2, n=3, mean (SD)), 329 ng·h/mL; in data set [2] (60 mg/m2, AUC0-24, Day 15, everolimus 5 mg/day, docetaxel 60 mg/m^2, n=3, mean (SD)), 350 ng·h/mL; in data set [2] (75 mg/m2, AUC0-24, Day 1, everolimus 5 mg/day, docetaxel 75 mg/m^2, n=10, mean (SD)), 330 ng·h/mL; in data set [2] (75 mg/m2, AUC0-24, Day 1, everolimus 7.5 mg/day, docetaxel 75 mg/m^2, n=4, mean (SD)) it was 379 ng·h/mL; in data set [2] (75 mg/m2, AUC0-24, Day 8, everolimus 5 mg/day, docetaxel 75 mg/m^2, n=6, mean (SD)), 336 ng·h/mL. The AUC(0-t) in data set [2] (75 mg/m2, AUC0-24, Day 15, everolimus 5 mg/day, docetaxel 75 mg/m^2, n=6, mean (SD)) worked out at 369 ng·h/mL; in data set [2] (75 mg/m2, AUC0-24, Day 15, everolimus 7.5 mg/day, docetaxel 75 mg/m^2, n=1), 772 ng·h/mL. The Cmax (usually the maximum level reached in the sampled fluid or tissue) in data set [2] (60 mg/m2, Cmax, Day 1, everolimus 5 mg/day, docetaxel 60 mg/m^2, n=3, mean (SD)) was 37.7 ng/mL; in data set [2] (60 mg/m2, Cmax, Day 15, everolimus 5 mg/day, docetaxel 60 mg/m^2, n=3, mean (SD)) it was 51 ng/mL; in data set [2] (75 mg/m2, Cmax, Day 1, everolimus 5 mg/day, docetaxel 75 mg/m^2, n=10, mean (SD)) it was 22.4 ng/mL; in data set [2] (75 mg/m2, Cmax, Day 8, everolimus 5 mg/day, docetaxel 75 mg/m^2, n=6, mean (SD)) it was 35.8 ng/mL; in data set [2] (75 mg/m2, Cmax, Day 15, everolimus 5 mg/day, docetaxel 75 mg/m^2, n=6, mean (SD)), 37.8 ng/mL; in data set [2] (75 mg/m2, Cmax, Day 15, everolimus 7.5 mg/day, docetaxel 75 mg/m^2, n=1) it was 102 ng/mL. For the same molecule, the “inter-patient variability in AUC” value in data set [3] is 33%.

For `CC(=O)O[C@@]12CO[C@@H]1C[C@H](O)[C@@]1(C)C(=O)[C@H](O)C3=C(C)[C@@H](OC(=O)[C@H](O)[C@@H](NC(=O)OC(C)(C)C)c4ccccc4)C[C@@](O)([C@@H](OC(=O)c4ccccc4)[C@H]21)C3(C)C` [Docetaxel, docetaxel], the “recommended phase II dose (RP2D)” value (docetaxel day 1 every 3 weeks, in combination with everolimus) was 60 mg/m^2. For the same molecule, the half-life (usually the time in which the quantity being followed falls by half) in data set [4] is 9.4 ± 3.4 h; in data set [4] (60 mg/m2) it was 16.8 h; in data set [4] (75 mg/m2), 8.74 h. For the same molecule, the AUC(0-inf) (as a rule, the area under the concentration-time curve extrapolated to infinity) in data set [4] (60 mg/m2, AUC0-∞, Day 1, everolimus 5 mg/day, docetaxel 60 mg/m^2, n=1) came out at 2.08 µM·h; in data set [4] (75 mg/m2, AUC0-∞, Day 1, everolimus 5 mg/day, docetaxel 75 mg/m^2, n=3, mean (SD)), 6.95 µM·h; in data set [4] (75 mg/m2, AUC0-∞, Day 1, everolimus 7.5 mg/day, docetaxel 75 mg/m^2, n=1), 7.3 µM·h. In addition, the Cmax in data set [4] (60 mg/m2, Cmax, Day 1, everolimus 5 mg/day, docetaxel 60 mg/m^2, n=1) is 1010 nM; in data set [4] (75 mg/m2, Cmax, Day 1, everolimus 5 mg/day, docetaxel 75 mg/m^2, n=3, mean (SD)) it was 1610 nM. In data set [5], the “incidence of fever with neutropenia” value was 2–12%.

The values above are taken from article PMC2940062 (Cancer, 2010).
